Laboratory results published in ChEMBL document CHEMBL1155449, “Peptide HIV-1 integrase inhibitors from HIV-1 gene products” (J Med Chem, 2010).
The source made the active and inactive calls. No cut-off for these calls is given here. Where a SMILES comes first, the peptide text is derived from it.

How the values were obtained:
MT4 = assay: Cytotoxicity against human MT4 cells assessed as firefly luciferase activity at 1 to 100 uM after 6 to 7 days by chemiluminescence assay; assay type: cell-based; details: mt4, 100 µM
Method in brief: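 1×10^3 MT-4 Luc cells constitutively expressing luciferase were exposed to varying peptide concentrations in the HIV-1 HXB2 (ca. 0.2-10 ng p24) infection format. Cells lysed after 6-7 d and luciferase measured by chemiluminescence. Cytotoxicity is read as loss of luciferase signal.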

[1] = molecular target: T1, Human immunodeficiency virus type 1 integrase (Human immunodeficiency virus 1, UniProt Q7ZJM1); assay: Inhibition of HIV1 integrase 3'-end processing activity after 1 hr by densitometric analysis
[2] = test system: Human immunodeficiency virus 1; assay: Antiviral activity against HIV1 HXB2 infected in human MT4 cells assessed as firefly luciferase activity at 20 uM after 6 to 7 days by chemiluminescence assay; assay type: functional, organism-based
Method in brief: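 MT-4 Luc cells (constitutively high luciferase; HIV-1-induced cell death lowers signal), 1×10^3 cells per well, infected with HIV-1 HXB2 (ca. 0.2-10 ng p24) with varying peptide concentrations present. Lysed 6-7 d post-infection; luciferase read by chemiluminescence. Protection from HIV-1-induced death keeps signal high, and a fall in signal also serves as the cytotoxicity read-out.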

[3] = molecular target: T1, Human immunodeficiency virus type 1 integrase; assay: Inhibition of HIV1 integrase strand transfer activity after 1 hr by densitometric analysis
[4] = molecular target: Human immunodeficiency virus type 1 reverse transcriptase (Human immunodeficiency virus 1, UniProt Q72547); assay: Inhibition of HIV1 reverse transcriptase-associated ribonuclease H activity by fluorescence assay
[5] = test system: Human immunodeficiency virus 1; assay: Antiviral activity against HIV1 JRCSF infected in CD4/CCR5-expressing human NP2 cells assessed as inhibition of viral p24 antigen production measured on day 4 post viral infection by ELISA; assay type: functional, organism-based; details: JRCSF ISOLATE
Method in brief: (§1)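 1×10^5 NP2-CD4-CCR5 cells incubated 30 min at room temperature with HIV-1 JR-CSF supernatant (ca. 0.2-50 ng p24), washed and cultured with varying peptide concentrations. Supernatant p24 measured by ELISA on day 4 post-infection.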

[6] = Selectivity index, ratio of cytotoxicity against human MT4 cells to antiviral activity against HIV1 JRCSF infected in CD4/CCR5-expressing human NP2 cells; assay type: toxicity, cell-based; details: read-out: Selectivity Index
[7] = test system: Human immunodeficiency virus 1; assay: Antiviral activity against HIV1 HXB2 infected in CD4/CXCR4-expressing human NP2 cells assessed as total genome of infected virus at 0.5 uM measured on day 2 post viral infection by quantitative RT-PCR analysis relative to control; assay type: functional
Method in brief: (§2)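 NP2-CD4-CXCR4 cells infected with HIV-1 HXB2 with or without 0.5 μM peptide (DMSO control). Genomic DNA extracted day 2 post-infection. Viral DNA quantified by real-time PCR for strong-stop DNA, late reverse-transcription products, Alu-LTR (integrated) and 2-LTR (end-joined) products. Each is expressed as % of the DMSO-treated control.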

[8] = molecular target: Human immunodeficiency virus type 1 integrase (Human immunodeficiency virus 1) (UniProt Q7ZJM1); assay: Inhibition of HIV1 HXB2 integrase-mediated integrate viral genome production in CD4/CXCR4-expressing human NP2 cells assessed as production of integrate viral genome at 0.5 uM measured on day 2 post viral infection by quantitative RT-PCR analysis; assay type: cell-based; parameters: scale not given: the % may be the effect or the level left; method in brief: as §2
[9] = test system: Human immunodeficiency virus 1; assay: Antiviral activity against HIV1 HXB2 infected in CD4/CXCR4-expressing human NP2 cells assessed as generation of viral DNA at late stage of reverse transcription at 0.5 uM measured on day 2 post viral infection by quantitative RT-PCR analysis relative to control; assay type: functional; method in brief: as §2
[10] = test system: Human immunodeficiency virus 1; assay: Antiviral activity against HIV1 HXB2 infected in CD4/CXCR4-expressing human NP2 cells assessed as host cellular enzyme catalyzed end-joined viral genome production at 0.5 uM measured on day 2 post viral infection by quantitative RT-PCR analysis relative to control; assay type: functional; method in brief: as §2
[11] = test system: Human immunodeficiency virus 1; assay: Antiviral activity against HIV1 JRCSF infected in CD4/CCR5-expressing human NP2 cells assessed as inhibition of viral p24 antigen production at 0.8 uM measured on day 4 post viral infection by ELISA; assay type: functional; details: Human immunodeficiency virus 1, JRCSF ISOLATE, NP2, 96 h; method in brief: as §1
[12] = test system: Human immunodeficiency virus 1; assay: Antiviral activity against HIV1 HXB2 infected in human MT4 cells assessed as inhibition of viral p24 antigen production at 0.5 uM measured on day 4 post viral infection by ELISA; assay type: functional, organism-based
Method in brief: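 1×10^5 MT-4 cells incubated 30 min at room temperature with HIV-1 HXB2 supernatant (ca. 0.2-50 ng p24), washed and cultured with 0.5 μM peptide or without. Supernatants collected at several time points for p24 ELISA, with cells passaged as needed.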

T1 sequence (Q7ZJM1 whole entry): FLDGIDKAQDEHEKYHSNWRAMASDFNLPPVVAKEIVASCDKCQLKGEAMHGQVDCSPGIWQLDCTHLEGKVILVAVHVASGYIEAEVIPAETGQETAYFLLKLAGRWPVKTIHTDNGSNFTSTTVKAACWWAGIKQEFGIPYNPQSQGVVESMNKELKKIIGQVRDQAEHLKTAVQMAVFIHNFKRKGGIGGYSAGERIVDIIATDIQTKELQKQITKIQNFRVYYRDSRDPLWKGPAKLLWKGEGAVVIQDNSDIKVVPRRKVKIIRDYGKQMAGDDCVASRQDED
Human immunodeficiency virus type 1 integrase (Human immunodeficiency virus 1), sequence (Q7ZJM1 as listed by the source): as the sequence (Q7ZJM1 whole entry) above

| Structure (SMILES) | Activity (MT4) | IC50 [1] | Activity [2] | IC50 [3] | IC50 [4] | inhibition [5] | selectivity ratio [6] | Activity [7] | Activity [8] | Activity [9] | Activity [10] | inhibition at 0.8 µM [11] | inhibition [12] |
| --- | --- | --- | --- | --- | --- | --- | --- | --- | --- | --- | --- | --- | --- |
| CC(=O)N[C@@H](CC(C)C)C(=O)N[C@@H](CCC(N)=O)C(=O)N[C@@H](CCC(N)=O)C(=O)N[C@@H](CC(C)C)C(=O)N[C@@H](CC(C)C)C(=O)N[C@@H](Cc1ccccc1)C(=O)N[C@@H](CCCNC(=N)N)C(=O)N[C@@H](CCCNC(=N)N)C(=O)N[C@@H](CCCNC(=N)N)C(=O)N[C@@H](CCCNC(=N)N)C(=O)N[C@@H](CCCNC(=N)N)C(=O)N[C@@H](CCCNC(=N)N)C(=O)N[C@@H](CCCNC(=N)N)C(=O)N[C@@H](CCCNC(=N)N)C(N)=O (Ac-LQQLLFRRRRRRRR-NH2) | Non-toxic |  |  |  |  |  |  |  |  |  |  |  |  |
| CC[C@H](C)[C@H](NC(=O)[C@H](C)NC(=O)[C@H](CCC(=O)O)NC(C)=O)C(=O)N[C@H](C(=O)N[C@@H](CCCNC(=N)N)C(=O)N[C@H](C(=O)N[C@@H](CC(C)C)C(=O)N[C@@H](CCC(N)=O)C(=O)N[C@@H](CCC(N)=O)C(=O)N[C@@H](CC(C)C)C(=O)N[C@@H](CC(C)C)C(=O)N[C@@H](Cc1ccccc1)C(=O)N[C@H](C(=O)N[C@@H](Cc1cnc[nH]1)C(=O)N[C@@H](Cc1ccccc1)C(=O)N[C@@H](CCCNC(=N)N)C(=O)N[C@H](C(=O)NCC(=O)N[C@@H](CCCNC(=N)N)C(=O)N[C@@H](CCCNC(=N)N)C(=O)N[C@@H](CCCNC(=N)N)C(=O)N[C@@H](CCCNC(=N)N)C(=O)N[C@@H](CCCNC(=N)N)C(=O)N[C@@H](CCCNC(=N)N)C(=O)N[C@@H](CCCNC(=N)N)C(=O)N[C@@H](CCCNC(=N)N)C(N)=O)[C@@H](C)CC)[C@@H](C)CC)[C@@H](C)CC)[C@@H](C)CC | Non-toxic | 6 nM | Active | 5 nM | > 500 nM |  |  |  |  |  |  |  |  |
| CC[C@H](C)[C@H](NC(=O)[C@H](CCCNC(=N)N)NC(=O)[C@H](Cc1ccccc1)NC(=O)[C@H](Cc1cnc[nH]1)NC(=O)[C@@H](NC(=O)[C@H](Cc1ccccc1)NC(=O)[C@H](CC(C)C)NC(=O)[C@H](CC(C)C)NC(=O)[C@H](CCC(N)=O)NC(=O)[C@H](CCC(N)=O)NC(=O)[C@H](CC(C)C)NC(C)=O)[C@@H](C)CC)C(=O)NCC(=O)N[C@@H](CCCNC(=N)N)C(=O)N[C@@H](CCCNC(=N)N)C(=O)N[C@@H](CCCNC(=N)N)C(=O)N[C@@H](CCCNC(=N)N)C(=O)N[C@@H](CCCNC(=N)N)C(=O)N[C@@H](CCCNC(=N)N)C(=O)N[C@@H](CCCNC(=N)N)C(=O)N[C@@H](CCCNC(=N)N)C(N)=O | Non-toxic | 8 nM |  | 4 nM | > 500 nM | Dose-dependent effect | 10 | 139.7% | 15.8% | 84.4% | 779.8% | 50% | Active |
| CC[C@H](C)[C@H](NC(C)=O)C(=O)N[C@@H](Cc1cnc[nH]1)C(=O)N[C@@H](Cc1ccccc1)C(=O)N[C@@H](CCCNC(=N)N)C(=O)N[C@H](C(=O)NCC(=O)N[C@@H](CCCNC(=N)N)C(=O)N[C@@H](CCCNC(=N)N)C(=O)N[C@@H](CCCNC(=N)N)C(=O)N[C@@H](CCCNC(=N)N)C(=O)N[C@@H](CCCNC(=N)N)C(=O)N[C@@H](CCCNC(=N)N)C(=O)N[C@@H](CCCNC(=N)N)C(=O)N[C@@H](CCCNC(=N)N)C(N)=O)[C@@H](C)CC (Ac-IHFRIGRRRRRRRR-NH2) | Non-toxic |  | inactive |  |  |  |  |  |  |  |  |  |  |
